In brackets after ≈: the same amount, converted by molar mass.
Assays:
Type in all cases: functional, cell-based
HL-60 = experiment: Cytotoxicity against human HL60 cells after 3 days by MTT assay; details: HL-60, 72 h
Method in brief: (§1)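 Cells kept in RPMI-1640 with 10% fetal calf serum, 2 mM glutamine, streptomycin and penicillin at 37 °C, 5% CO2. Seeded at 10^5 cells/well (adherent) or 0.3 × 10^6 cells/well (suspension). […] Medium then replaced by 0.5 mg/mL MTT for 3 h, formazan dissolved in DMSO, absorbance read. IC50 by modified NCI protocol.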

HCT-8 = experiment: Cytotoxicity against human HCT8 cells after 3 days by MTT assay; details: HCT-8, 72 h; method in brief: as §1
MDA-MB-435 = experiment: Cytotoxicity against human MDA-MB-435 cells after 3 days by MTT assay; details: MDA-MB-435, 72 h
Method in brief: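 Seeded at 10^5 cells/well (adherent) or 0.3 × 10^6 cells/well (suspension). Medium then replaced by 0.5 mg/mL MTT for 3 h, formazan dissolved in DMSO, absorbance read. IC50 by modified NCI protocol.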

SF-295 = experiment: Cytotoxicity against human SF295 cells after 3 days by MTT assay; details: SF-295, 72 h; method in brief: as §1

Row | Compound | IC50 (HL-60) | IC50 (HCT-8) | IC50 (MDA-MB-435) | IC50 (SF-295)
1 | CC(C)=C/C=C/C1(C)CCN=C(N)N1 (stereo not given) [NITENSIDINE E] | 3.6 µg/mL (≈ 18.6 µM) | > 5 µg/mL | > 5 µg/mL | 4.9 µg/mL (≈ 25.3 µM)
2 | CC(C)=CCNC(=N)NCC=C(C)C [PTEROGYNIDINE] | > 5 µg/mL | > 5 µg/mL | > 5 µg/mL | > 5 µg/mL
3 | CC(C)=CCC/C(C)=C/CN=C(N)N [NITENSIDINE D] | > 5 µg/mL | > 5 µg/mL | > 5 µg/mL | > 5 µg/mL
4 | CC(C)=CCN(CC=C(C)C)C(=N)N [PTEROGYNINE] | > 5 µg/mL | > 5 µg/mL | > 5 µg/mL | > 5 µg/mL
5 | CC(C)=CCN=C(N)N [GALEGINE] | > 5 µg/mL | > 5 µg/mL | > 5 µg/mL | > 5 µg/mL
